ChEMBL document CHEMBL1122554, “Synthesis and antitumor activity of tropolone derivatives” (1984)
In brackets after ≈: the same amount, converted by molar mass.

What was measured:
Format in all cases: functional
[1] = tested on: KB; test: In vitro inhibitory activity against growth of KB cells derived from human epidermoid carcinoma of the mouth; settings: for IC50: Homo sapiens, KB, read-out: ID50 (the source's name)
In short: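 KB human epidermoid carcinoma cells grown at 37 °C in 5% CO2–95% air and seeded at 2100 cells/cm². After 24 h the medium was changed and graded drug (0.3–100 µg/mL) added, two dishes per concentration. After 48 h of exposure, cells were trypsinized and counted by Coulter counter. IC50 was read from a plot of log concentration vs. growth rate (% of control).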

[2] = tested on: Mus musculus; test: In vivo antitumor activity was measured in mice (P388 leukemia) at dose 100 mg/kg after intraperitoneal administration
In short: (§1)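 Groups of six CDF1 mice were inoculated ip with 10⁶ P388 leukemia cells. Ip drug dosing began 24 h later, given once daily for 1 and 5 days. %T/C = median survival time of the treated group ÷ median survival time of the tumor control group × 100.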

[3] = tested on: Mus musculus; test: In vivo antitumor activity was measured in mice (P388 leukemia) at dose 400 mg/kg after intraperitoneal administration; in short: as §1
[4] = tested on: Mus musculus; test: In vivo antitumor activity was measured in mice (P388 leukemia) at dose 200 mg/kg after intraperitoneal administration; in short: as §1
[5] = tested on: Mus musculus; test: In vivo antitumor activity was measured in mice (P388 leukemia) at dose 50 mg/kg after intraperitoneal administration; in short: as §1
[6] = tested on: Mus musculus; test: In vivo antitumor activity was measured in mice (P388 leukemia) at dose 5 mg/kg after intraperitoneal administration; in short: as §1
[7] = tested on: Mus musculus; test: In vivo antitumor activity was measured in mice (P388 leukemia) at dose 2.5 mg/kg after intraperitoneal administration; in short: as §1
[8] = tested on: Mus musculus; test: In vivo antitumor activity was measured in mice (P388 leukemia) at dose 10 mg/kg after intraperitoneal administration; in short: as §1
[9] = tested on: Mus musculus; test: In vivo antitumor activity was measured in mice (P388 leukemia) at dose 20 mg/kg after intraperitoneal administration; in short: as §1
[10] = tested on: Mus musculus; test: In vivo antitumor activity was measured in mice (P388 leukemia) at dose 0.6 mg/kg after intraperitoneal administration; in short: as §1
[11] = tested on: Mus musculus; test: IIn vivo %T/C was measured in mice (P388 leukemia) at dose 10 mg/kg after intraperitoneal administration; in short: as §1
[12] = tested on: Mus musculus; test: In vivo antitumor activity was measured in mice (P388 leukemia) at dose 1.3 mg/kg after intraperitoneal administration; in short: as §1
[13] = tested on: Mus musculus; test: In vivo antitumor activity was measured in mice (P388 leukemia) at dose 1 mg/kg after intraperitoneal administration; in short: as §1
[14] = tested on: Mus musculus; test: In vivo antitumor activity was measured in mice (P388 leukemia) at dose 0.3 mg/kg after intraperitoneal administration; in short: as §1
[15] = tested on: Mus musculus; test: In vivo antitumor activity was measured in mice (P388 leukemia) at dose 0.5 mg/kg after intraperitoneal administration; in short: as §1
[16] = tested on: Mus musculus; test: In vivo antitumor activity was measured in mice (P388 leukemia)at dose 100 mg/kg after intraperitoneal administration
In short: (§2)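 Groups of six CDF1 mice inoculated ip with 10⁶ P388 leukemia cells; ip drug treatment begun 24 h after inoculation, listed dose given once a day for 1 and 5 days. Endpoint: median survival time of treated group divided by that of tumor controls ×100 (% T/C).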

[17] = tested on: Mus musculus; test: In vivo antitumor activity was measured in mice (P388 leukemia)at dose 200 mg/kg after intraperitoneal administration; in short: as §2

| IC50 [1] | SMILES | ID50 [1] | T/C [2] | T/C [3] | T/C [4] | T/C [6] | further results |
| --- | --- | --- | --- | --- | --- | --- | --- |
| 1.4 µg/mL (≈ 4.24 µM) | CC(C)c1ccc(C(c2ccccc2)c2ccccc2)c(O)c(=O)c1 | 4200 nM | 119% |  |  |  |  |
| 0.5 µg/mL (≈ 1.52 µM) | CCOC(c1ccc(OC)cc1)c1ccc(C(C)C)cc(=O)c1O (stereo not given) | 1500 nM |  | 140% | 128% |  |  |
| 0.3 µg/mL (≈ 0.901 µM) | CCOC(c1ccc(Cl)cc1)c1ccc(C(C)C)cc(=O)c1O (stereo not given) | 900 nM | 99% | 0% | 109% |  |  |
|  | CCOC(/C=C/c1ccccc1)c1ccc(C(C)C)cc(=O)c1O (stereo not given) |  | 112% | 0% | 100% |  |  |
| 29 µg/mL (≈ 93.4 µM) | COc1cc(C(C)C)ccc(C2OCCc3ccccc32)c1=O (stereo not given) | 93000 nM | 92% | 98% | 94% |  |  |
| 49.5 µg/mL (≈ 278 µM) | COc1cc(C(C)C)cccc1=O | 278000 nM | 108% |  | 0% |  | T/C [5]: 106% |
| 1.5 µg/mL (≈ 3.48 µM) | Cc1ccc(C(c2ccc(C(C)C)cc(=O)c2O)c2ccc(C(C)C)cc(=O)c2O)cc1 | 3400 nM |  |  |  | 147% |  |
| 0.3 µg/mL (≈ 0.629 µM) | COc1ccc(C(c2ccc(C(C)C)cc(=O)c2O)c2ccc(C(C)C)cc(=O)c2O)cc1OC | 600 nM |  |  |  | 156% | T/C [7]: 137%; T/C [8]: 158% |
| 0.3 µg/mL (≈ 1.01 µM) | CCOC(c1ccccc1)c1ccc(C(C)C)cc(=O)c1O (stereo not given) | 1000 nM | 102% | 0% |  |  |  |
| 18 µg/mL (≈ 58 µM) | COc1c(C2OCCc3ccccc32)ccc(C(C)C)cc1=O (stereo not given) | 58000 nM | 93% | 98% | 88% |  |  |
| 2 µg/mL (≈ 4.43 µM) | CC(C)c1ccc(C(c2ccc(Cl)cc2)c2ccc(C(C)C)cc(=O)c2O)c(O)c(=O)c1 | 4400 nM |  |  |  | 141% |  |
|  | Cc1ccccc1C(c1ccc(C(C)C)cc(=O)c1O)c1ccc(C(C)C)cc(=O)c1O |  |  |  |  | 156% | T/C [9]: 158%; T/C [7]: 137% |
| 0.5 µg/mL (≈ 1.12 µM) | COc1ccc(C(c2ccc(C(C)C)cc(=O)c2O)c2ccc(C(C)C)cc(=O)c2O)cc1 | 1100 nM |  |  |  |  | T/C [10]: 127%; T/C [7]: 134% |
| 0.3 µg/mL (≈ 0.672 µM) | COc1ccc(C(c2cc(C(C)C)ccc(=O)c2O)c2cc(C(C)C)ccc(=O)c2O)cc1 | 600 nM |  |  |  | 156% |  |
| 0.5 µg/mL (≈ 1.97 µM) | CC(C)c1ccc(Cc2ccccc2)c(O)c(=O)c1 | 2000 nM | 94% | 88% |  |  |  |
| 1.1 µg/mL (≈ 2.46 µM) | COc1cccc(C(c2ccc(C(C)C)cc(=O)c2O)c2ccc(C(C)C)cc(=O)c2O)c1 | 2400 nM |  |  |  | 134% | T/C [7]: 142%; T/C [8]: 134% |
|  | COc1ccccc1C(c1ccc(C(C)C)cc(=O)c1O)c1ccc(C(C)C)cc(=O)c1O |  |  |  |  | 151% | T/C [9]: 0%; T/C [11]: 162% |
| 1.2 µg/mL (≈ 4.57 µM) | C/C=C/C(OCC)c1ccc(C(C)C)cc(=O)c1O (stereo not given) | 4500 nM | 101% | 115% | 116% |  |  |
| 6.2 µg/mL (≈ 19.8 µM) | CCOC(c1ccc(C)cc1)c1ccc(C(C)C)cc(=O)c1O (stereo not given) | 9900 nM | 105% |  | 105% |  |  |
| 0.6 µg/mL (≈ 1.76 µM) | CCOC(c1ccc(N(C)C)cc1)c1ccc(C(C)C)cc(=O)c1O (stereo not given) | 1700 nM |  | 0% | 128% |  |  |
| 0.7 µg/mL (≈ 1.52 µM) | CC(C)c1ccc(C(c2ccc(N(C)C)cc2)c2ccc(C(C)C)cc(=O)c2O)c(O)c(=O)c1 | 1500 nM |  |  |  | 173% | T/C [8]: 177% |
| 0.5 µg/mL (≈ 1.69 µM) | CC(C)c1ccc(C2OCCc3ccccc32)c(O)c(=O)c1 (stereo not given) | 1700 nM | 127% | 108% | 126% |  | T/C [5]: 128% |
| 0.3 µg/mL (≈ 0.72 µM) | CC(C)c1ccc(C(c2ccccc2)c2ccc(C(C)C)cc(=O)c2O)c(O)c(=O)c1 | 700 nM |  |  |  |  | T/C [12]: 132%; T/C [7]: 150% |
| 2.2 µg/mL (≈ 5.51 µM) | COc1cc2c(c(OC)c1OC)-c1ccc(OC)c(=O)cc1[C@@H](NC(C)=O)CC2 [COLCHICINE] | 6000 nM |  |  |  |  | T/C [13]: 166%; T/C [14]: 142%; T/C [15]: 160% |

| SMILES | IC50 [1] | ID50 [1] | T/C [2] | T/C [3] | T/C [4] | T/C [6] | further results |
| --- | --- | --- | --- | --- | --- | --- | --- |
| O=c1ccccc(C2OCCc3ccccc32)c1O (stereo not given) | 0.5 µg/mL (≈ 1.97 µM) | 1600 nM | 104% | 0% | 96% |  |  |
| CC(C)c1cccc(=O)c(O)c1 [HINOKITIOL] | 0.5 µg/mL (≈ 3.04 µM) | 3600 nM |  | 0% |  |  | T/C [16]: 100%; T/C [17]: 62%; T/C [5]: 103% |
